Test results reported in ChEMBL document CHEMBL1146840, “Syntheses and radical scavenging activities of resveratrol derivatives” (Bioorg Med Chem Lett, 2004).

Key:
[1] = Free radical scavenging activity of DPPH was determined; value taken from reference 11
[2] = Free radical scavenging activity of DPPH relative to resveratrol was determined
How it was run: (§1)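 Ethanolic DPPH (1.01×10^-4 M) plus sample (1:9 by volume), 30 min at room temperature, absorbance at 518 nm, decrease versus control. Triplicate, repeated at least three times. The relative value is the IC50 of resveratrol divided by the IC50 of the test compound.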

[3] = Free radical scavenging activity of DPPH was determined
How it was run: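 DPPH bleaching assay: sample solution mixed 1:9 with ethanolic DPPH (1.01×10^-4 M), kept 30 min at room temperature, then A518 read and remaining DPPH calculated. Triplicate, repeated at least three times.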

[4] = Free radical scavenging activity of DPPH expressed as percent polyphenol
[5] = Half life of the radiolabeled compound was determined; format: ADME
[6] = Free radical scavenging activity of DPPH w.r.t. resveratrol was determined; how it was run: as §1

Compound	IC50 [1] [µM]	Relative IC50 [2]	IC50 [3] [µM]	Activity [4] [%]	T1/2 [5] [h]	Relative IC50 [6]
Oc1cc(O)cc(/C=C/c2ccc(O)c(O)c2)c1 [PICEATANNOL]	29	2.55	–	–	–	–
Oc1cc(O)c2c(c1)O[C@H](c1ccc(O)c(O)c1)[C@H](O)C2 [(-)-EPICATECHIN]	15.7	4.71	–	–	–	–
Oc1cc(O)cc(/C=C/c2ccc(O)c(Br)c2)c1	–	2.41	51.2	98	–	–
OC[C@H]1O[C@@H](Oc2cc(O)cc(/C=C/c3ccc(O)cc3)c2)[C@H](O)[C@@H](O)[C@@H]1O [PICEID]	200	0.37	–	–	–	–
Oc1cc(O)cc(/C=C/c2ccc(O)c(I)c2)c1	–	1.68	73.4	88	–	–
[18FH] [F-18]	–	–	–	–	1.83	–
OC[C@H]1O[C@@H](Oc2cc(O)cc(/C=C/c3ccc(O)c(O)c3)c2)[C@H](O)[C@@H](O)[C@@H]1O	30.6	2.42	–	–	–	–
Oc1ccc(/C=C/c2cc(O)c(I)c(O)c2)cc1	–	1.75	70.6	72	–	–
Oc1ccc(/C=C/c2cc(O)cc(O)c2)cc1 [RESVERATROL]	74	–	123	100	–	1
COc1ccc(/C=C/c2cc(OC)cc(OC)c2Br)cc1	–	–	–	26.6	–	–
Oc1cc(O)c2c(c1)O[C@H](c1ccc(O)c(O)c1)[C@@H](O)C2 [CIANIDANOL]	20.2	3.66	–	–	–	–
Oc1cc(O)cc(/C=C/c2ccc(O)c(CCF)c2)c1	–	2.6	47.4	95.6	–	–
Oc1ccc(/C=C/c2cc(O)cc(O)c2Br)cc1	–	3.43	35.9	85.8	–	–
COc1cc(/C=C/c2ccc(O)c(CCF)c2)cc(OC)c1	–	1.77	69.5	50.4	–	–
